ChEMBL document CHEMBL1649433, “Violacein extracted from Chromobacterium violaceum inhibits Plasmodium growth in vitro and in vivo” (Antimicrob Agents Chemother, 2009)
Active and inactive are the calls of the source. The calls are words filed in the database; no cut-off is given here.

Legend:
Plasmodium chabaudi [1] = assay: Antimalarial activity against nonlethal Plasmodium chabaudi chabaudi AS infected in C57BL/6 mouse assessed as inhibition of parasitemia at 0.75 mg/kg/day, ip administered 1 hr post-infection and measured on day 5 post-infection; format: functional; details: route intraperitoneal
Method in brief: (§1)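 C57BL/6 mice (7-10 per group, aged 7-10 weeks, 20 ± 3 g) infected i.p. with 106 IE of P. c. chabaudi AS; given daily i.p. doses of 0.75 to 7.5 mg/kg/day for 11 consecutive days (days 0-10), first dose 1 h p.i. Parasitemia counted daily in Giemsa-stained smears (≥1,000 erythrocytes) until day 12; inhibition relative to untreated mice.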

Plasmodium chabaudi [2] = assay: Antimalarial activity against nonlethal Plasmodium chabaudi chabaudi AS infected in C57BL/6 mouse assessed as inhibition of parasitemia at 0.075 mg/kg/day, ip administered 1 hr post-infection and measured on day 8 post-infection; format: functional; details: route intraperitoneal
Plasmodium chabaudi [3] = assay: Antimalarial activity against nonlethal Plasmodium chabaudi chabaudi AS infected in C57BL/6 mouse assessed as inhibition of parasitemia at 7.5 mg/kg/day, ip administered 5 days post-infection and measured on day 7 post-infection; format: functional; details: route intraperitoneal
Method in brief: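 Mice infected i.p. with 106 P. c. chabaudi AS IE; 7.5 mg/kg/day given i.p. daily from day 5 p.i. (16% parasitemia) to day 10 (6 days). Parasitemia counted daily in Giemsa-stained smears (≥1,000 erythrocytes) versus untreated mice; Mann-Whitney U test.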

Plasmodium chabaudi [4] = assay: Antimalarial activity against nonlethal Plasmodium chabaudi chabaudi AS infected in C57BL/6 mouse assessed as inhibition of parasitemia at 7.5 mg/kg/day, ip administered 1 hr post-infection and measured on day 5 post-infection; format: functional; details: route intraperitoneal; method in brief: as §1
Plasmodium chabaudi [5] = assay: Antimalarial activity against nonlethal Plasmodium chabaudi chabaudi AS infected in C57BL/6 mouse assessed as inhibition of parasitemia at 3.75 mg/kg/day, ip administered 1 hr post-infection and measured on day 7 post-infection; format: functional; details: route intraperitoneal; method in brief: as §1
Plasmodium chabaudi [6] = assay: Antimalarial activity against nonlethal Plasmodium chabaudi chabaudi AS infected in C57BL/6 mouse assessed as inhibition of parasitemia at 0.75 mg/kg/day, ip administered 1 hr post-infection and measured on day 8 post-infection; format: functional; details: route intraperitoneal; method in brief: as §1
Plasmodium chabaudi [7] = assay: Antimalarial activity against lethal Plasmodium chabaudi chabaudi AJ infected in C57BL/6 mouse assessed as mouse survival rate at 7.5 mg/kg/day, ip administered 1 hr post-infection and measured on day 16 post-infection; format: functional; details: route intraperitoneal
Method in brief: (§2)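 C57BL/6 mice, groups of 10, aged 7-10 weeks, 20 ± 3 g, infected i.p. with 106 IE of lethal P. c. chabaudi AJ; 7.5 mg/kg/day given i.p. for 11 consecutive days (days 0-10 p.i.), first dose 1 h p.i.; survival followed daily versus untreated mice; Log-Rank test.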

Plasmodium falciparum [8] = assay: Antimalarial activity against Plasmodium falciparum mature blood forms (24 to 48 hrs ring stage) infected in erythrocytes after 24 hrs by [3H]hypoxanthine incorporation assay; format: functional, organism-based; details: in the assay text read “trophozoites and schizonts stage” for “ring stage”
Method in brief: (§3)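 Synchronized (±6 h) P. falciparum 3D7 blood stages were prepared by repeated 5% sorbitol treatment. Rings (0-24 h) or trophozoites/schizonts (24-48 h) were used at 1% parasitemia and 2% final hematocrit, exposed to violacein for 24 h, and growth was read by [3H]-hypoxanthine incorporation. Inhibition % = [1 − (CPM treated − CPM uninfected RBC)/(CPM untreated − CPM uninfected RBC)] × 100. Runs were in triplicate.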

Plasmodium chabaudi [9] = assay: Antimalarial activity against lethal Plasmodium chabaudi chabaudi AJ infected in C57BL/6 mouse assessed as mouse survival rate at 7.5 mg/kg/day, ip administered 1 hr post-infection and measured on day 9 post-infection; format: functional; details: route intraperitoneal; method in brief: as §2
Plasmodium chabaudi [10] = assay: Antimalarial activity against nonlethal Plasmodium chabaudi chabaudi AS infected in C57BL/6 mouse assessed as inhibition of parasitemia at 0.75 mg/kg/day, ip administered 1 hr post-infection and measured on day 7 post-infection; format: functional; details: route intraperitoneal; method in brief: as §1
Plasmodium falciparum [11] = assay: Antimalarial activity against Plasmodium falciparum young blood forms (0 to 24 hrs ring stage) infected in erythrocytes after 24 hrs by [3H]hypoxanthine incorporation assay; format: functional, organism-based; method in brief: as §3
Plasmodium falciparum [12] = assay: Antimalarial activity against chloroquine-sensitive Plasmodium falciparum 3D7 infected in erythrocytes after 48 hrs by [3H]hypoxanthine incorporation assay; format: functional, organism-based
Method in brief: (§4)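 Erythrocytes infected with P. falciparum at 1% parasitemia, 2% final hematocrit; growth read by [3H]-hypoxanthine incorporation after 48 h at 37°C. Inhibition % = [1 – (CPM treated IE – CPM NE)/(CPM untreated IE – CPM NE)] x 100, untreated IE as 100% growth. Triplicates, at least three times with different batches and cells; concentrations from 0.06 µM upward; IC50 from dose-response.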

Plasmodium chabaudi [13] = assay: Antimalarial activity against nonlethal Plasmodium chabaudi chabaudi AS infected in C57BL/6 mouse assessed as inhibition of parasitemia at 0.075 mg/kg/day, ip administered 1 hr post-infection and measured on day 6 post-infection; format: functional, organism-based
Method in brief: (§5)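 C57BL/6 mice (7-10 per group, 7-10 weeks old, 20 ± 3 g) were infected i.p. with 10^6 P. chabaudi chabaudi AS infected erythrocytes. Violacein was given i.p. daily for 11 days (days 0-10), starting 1 h post-infection. Parasitemia was counted daily on Giemsa-stained smears (≥1,000 erythrocytes) and inhibition was calculated against untreated infected mice.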

Plasmodium chabaudi [14] = assay: Antimalarial activity against nonlethal Plasmodium chabaudi chabaudi AS infected in C57BL/6 mouse assessed as inhibition of parasitemia at 3.75 mg/kg/day, ip administered 1 hr post-infection and measured on day 6 post-infection; format: functional; details: route intraperitoneal; method in brief: as §1
Plasmodium chabaudi [15] = assay: Antimalarial activity against nonlethal Plasmodium chabaudi chabaudi AS infected in C57BL/6 mouse assessed as inhibition of parasitemia at 7.5 mg/kg/day, ip administered 1 hr post-infection and measured on day 8 post-infection; format: functional; details: route intraperitoneal; method in brief: as §1
Plasmodium chabaudi [16] = assay: Antimalarial activity against nonlethal Plasmodium chabaudi chabaudi AS infected in C57BL/6 mouse assessed as inhibition of parasitemia at 0.075 mg/kg/day, ip administered 1 hr post-infection and measured on day 7 post-infection; format: functional, organism-based; method in brief: as §5
Plasmodium chabaudi [17] = assay: Antimalarial activity against lethal Plasmodium chabaudi chabaudi AJ infected in C57BL/6 mouse assessed as mouse survival rate at 7.5 mg/kg/day, ip administered 1 hr post-infection and measured on day 14 post-infection; format: functional; details: route intraperitoneal; method in brief: as §2
Plasmodium chabaudi [18] = assay: Antimalarial activity against nonlethal Plasmodium chabaudi chabaudi AS infected in C57BL/6 mouse assessed as inhibition of parasitemia at 7.5 mg/kg/day, ip administered 1 hr post-infection and measured on day 6 post-infection; format: functional; details: route intraperitoneal; method in brief: as §1
[19] = Toxicity in erythrocytes assessed as red blood cell density at 14 uM after 48 hrs; format: cell-based; details: erythrocyte
Method in brief: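 Uninfected erythrocytes were cultured 48 h at 37°C with a range of violacein concentrations. Cells were counted in a Neubauer chamber. RBC density was expressed as % of the drug-free control: (RBC/mL with violacein ÷ RBC/mL without) × 100. Results are means of triplicates ± SD, with Mann-Whitney U test for significance.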

Plasmodium chabaudi [20] = assay: Antimalarial activity against nonlethal Plasmodium chabaudi chabaudi AS infected in C57BL/6 mouse assessed inhibition of parasitemia at 7.5 mg/kg/day, ip for 10 days followed by compound withdrawal and measured on day 16 post-infection; format: functional; details: route intraperitoneal
Method in brief: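 Mice infected i.p. with 106 P. c. chabaudi AS IE; 7.5 mg/kg/day given i.p. for 11 days (0-10 p.i.) from 1 h p.i., then withdrawn. Parasitemia followed in Giemsa-stained smears until day 22 p.i. versus untreated mice; Mann-Whitney U test.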

Plasmodium chabaudi [21] = assay: Antimalarial activity against nonlethal Plasmodium chabaudi chabaudi AS infected in C57BL/6 mouse assessed as inhibition of parasitemia at 0.75 mg/kg/day, ip administered 1 hr post-infection and measured on day 6 post-infection; format: functional; details: route intraperitoneal; method in brief: as §1
Plasmodium chabaudi [22] = assay: Antimalarial activity against nonlethal Plasmodium chabaudi chabaudi AS infected in C57BL/6 mouse assessed as inhibition of parasitemia at 3.75 mg/kg/day, ip administered 1 hr post-infection and measured on day 8 post-infection; format: functional; details: route intraperitoneal; method in brief: as §1
Plasmodium chabaudi [23] = assay: Antimalarial activity against nonlethal Plasmodium chabaudi chabaudi AS infected in C57BL/6 mouse assessed as inhibition of parasitemia at 3.75 mg/kg/day, ip administered 1 hr post-infection and measured on day 5 post-infection; format: functional; details: route intraperitoneal; method in brief: as §1
Plasmodium chabaudi [24] = assay: Antimalarial activity against nonlethal Plasmodium chabaudi chabaudi AS infected in C57BL/6 mouse assessed as inhibition of parasitemia at 0.075 mg/kg/day, ip administered 1 hr post-infection and measured on day 5 post-infection; format: functional, organism-based; method in brief: as §5
Plasmodium falciparum [25] = assay: Antimalarial activity against chloroquine-resistant Plasmodium falciparum S20 infected in erythrocytes after 48 hrs by [3H]hypoxanthine incorporation assay; format: functional, organism-based; method in brief: as §4
Plasmodium chabaudi [26] = assay: Antimalarial activity against nonlethal Plasmodium chabaudi chabaudi AS infected in C57BL/6 mouse assessed as inhibition of parasitemia at 7.5 mg/kg/day, ip administered 1 hr post-infection and measured on day 7 post-infection; format: functional; details: route intraperitoneal; method in brief: as §1

O=C1NC(c2c[nH]c3ccc(O)cc23)=C/C1=C1\C(=O)Nc2ccccc21 [VIOLACEIN]
inhibition in vivo at 0.75 mg/kg/day (Plasmodium chabaudi [1]): 3.58% | inhibition in vivo at 0.075 mg/kg/day (Plasmodium chabaudi [2]): 12% | inhibition in vivo at 7.5 mg/kg/day (Plasmodium chabaudi [3]): 50.1% | inhibition in vivo at 7.5 mg/kg/day (Plasmodium chabaudi [4]): 56.5% | inhibition in vivo at 3.75 mg/kg/day (Plasmodium chabaudi [5]): 82.1% | inhibition in vivo at 0.75 mg/kg/day (Plasmodium chabaudi [6]): 48.9% | survival at 7.5 mg/kg/day (Plasmodium chabaudi [7]): 80% | inhibition (Plasmodium falciparum [8]): Active | survival at 7.5 mg/kg/day (Plasmodium chabaudi [9]): 10% | inhibition in vivo at 0.75 mg/kg/day (Plasmodium chabaudi [10]): 39.2% | inhibition (Plasmodium falciparum [11]): Active | IC50 (Plasmodium falciparum [12]): 850 nM | inhibition (Plasmodium chabaudi [13]): inactive | inhibition in vivo at 3.75 mg/kg/day (Plasmodium chabaudi [14]): 64.9% | inhibition in vivo at 7.5 mg/kg/day (Plasmodium chabaudi [15]): 84.7% | inhibition (Plasmodium chabaudi [16]): inactive | survival at 7.5 mg/kg/day (Plasmodium chabaudi [17]): 14% | inhibition in vivo at 7.5 mg/kg/day (Plasmodium chabaudi [18]): 75.4% | Activity [19]: Toxic | inhibition in vivo at 7.5 mg/kg/day (Plasmodium chabaudi [20]): 59% | inhibition in vivo at 0.75 mg/kg/day (Plasmodium chabaudi [21]): 20.4% | inhibition in vivo at 3.75 mg/kg/day (Plasmodium chabaudi [22]): 75.7% | inhibition in vivo at 3.75 mg/kg/day (Plasmodium chabaudi [23]): 33.2% | inhibition (Plasmodium chabaudi [24]): inactive | IC50 (Plasmodium falciparum [25]): 630 nM | inhibition in vivo at 7.5 mg/kg/day (Plasmodium chabaudi [26]): 86.9%
